Reference: ChEMBL document CHEMBL3407438, “Discovery of potent, orally bioavailable, small-molecule inhibitors of WNT signaling from a cell-based pathway screen” (J Med Chem, 2015)

Experiments:
[1] = Tmax in NMRI mouse at 0.2 mg/kg, iv; format: ADME, organism-based; design: dose 0.2 mg/kg, route intravenous; details: in vivo
Summary of the method: (§1)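 Female NMRI mice (n = 5) given a single iv bolus (0.2 mg/kg per compound) or oral gavage (0.5 mg/kg per compound) as a cassette, in DMSO/PEG 200/water. Serial retro-orbital blood was drawn under isoflurane from 3 animals per route at 0.1 (iv), 0.25 (po), 0.5, 1, 2, 4 and 6 h. Plasma was quantified by LC–MS/MS.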

[2] = Clearance in NMRI mouse at 0.2 mg/kg, iv; format: ADME, organism-based; design: dose 0.2 mg/kg, route intravenous; details: in vivo; summary of the method: as §1
[3] = molecular target: T1, Poly [ADP-ribose] polymerase tankyrase-2 (Homo sapiens, UniProt Q9H2K2); experiment: Inhibition of GST-tagged TNKS2 (873 to 1166 aa) (unknown origin) after 90 mins by HTRF assay
T1 sequence (Q9H2K2 whole entry): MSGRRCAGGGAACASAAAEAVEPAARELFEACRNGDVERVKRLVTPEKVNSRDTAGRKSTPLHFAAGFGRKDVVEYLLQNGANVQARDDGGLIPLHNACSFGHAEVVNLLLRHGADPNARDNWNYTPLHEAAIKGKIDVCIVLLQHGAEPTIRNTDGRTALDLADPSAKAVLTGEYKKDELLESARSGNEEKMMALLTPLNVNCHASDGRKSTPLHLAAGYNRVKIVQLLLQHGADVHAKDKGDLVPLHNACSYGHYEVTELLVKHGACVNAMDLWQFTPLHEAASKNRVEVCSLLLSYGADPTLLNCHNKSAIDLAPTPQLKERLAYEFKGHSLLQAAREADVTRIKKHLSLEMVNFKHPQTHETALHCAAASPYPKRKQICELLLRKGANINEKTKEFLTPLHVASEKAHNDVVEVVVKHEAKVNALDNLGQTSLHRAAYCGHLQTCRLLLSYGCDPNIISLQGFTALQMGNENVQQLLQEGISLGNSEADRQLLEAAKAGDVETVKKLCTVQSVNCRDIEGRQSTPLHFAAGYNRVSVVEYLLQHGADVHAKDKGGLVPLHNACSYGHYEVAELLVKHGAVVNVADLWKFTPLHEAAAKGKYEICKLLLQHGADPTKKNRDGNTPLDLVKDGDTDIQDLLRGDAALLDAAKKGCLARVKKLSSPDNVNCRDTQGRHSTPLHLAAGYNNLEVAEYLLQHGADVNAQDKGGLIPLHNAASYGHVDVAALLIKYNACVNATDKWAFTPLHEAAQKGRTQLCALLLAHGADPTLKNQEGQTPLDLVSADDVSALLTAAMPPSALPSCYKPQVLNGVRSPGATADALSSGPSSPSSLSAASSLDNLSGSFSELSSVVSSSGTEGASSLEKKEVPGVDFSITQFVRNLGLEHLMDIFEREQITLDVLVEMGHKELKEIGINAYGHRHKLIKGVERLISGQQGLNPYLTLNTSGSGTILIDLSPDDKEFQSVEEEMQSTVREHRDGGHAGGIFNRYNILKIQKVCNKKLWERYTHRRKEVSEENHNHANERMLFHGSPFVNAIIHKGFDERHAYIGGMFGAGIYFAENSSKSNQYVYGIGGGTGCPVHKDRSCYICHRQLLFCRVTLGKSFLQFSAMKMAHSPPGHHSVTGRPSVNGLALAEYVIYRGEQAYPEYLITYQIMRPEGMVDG

[4] = molecular target: Cytochrome P450 3A4 (Homo sapiens, UniProt P08684); experiment: Inhibition of CYP3A4 (unknown origin); format: ADME
Chain of Cytochrome P450 3A4 (P08684 whole entry): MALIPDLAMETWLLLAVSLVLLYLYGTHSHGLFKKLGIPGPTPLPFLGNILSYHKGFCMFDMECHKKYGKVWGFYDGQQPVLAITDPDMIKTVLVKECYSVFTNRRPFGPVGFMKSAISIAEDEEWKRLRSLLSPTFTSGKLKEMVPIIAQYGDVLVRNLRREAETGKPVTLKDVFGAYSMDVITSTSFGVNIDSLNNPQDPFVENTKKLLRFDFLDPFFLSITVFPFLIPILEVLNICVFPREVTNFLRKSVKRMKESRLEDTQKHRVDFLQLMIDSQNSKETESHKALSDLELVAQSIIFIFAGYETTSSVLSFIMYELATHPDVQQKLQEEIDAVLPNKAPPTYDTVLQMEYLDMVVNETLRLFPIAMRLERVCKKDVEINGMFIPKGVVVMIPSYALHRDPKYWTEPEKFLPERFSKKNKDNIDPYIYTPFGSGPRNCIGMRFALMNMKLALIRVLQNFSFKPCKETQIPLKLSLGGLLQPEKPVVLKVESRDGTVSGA

[5] = Volume of distribution at steady state in NMRI mouse at 0.2 mg/kg, iv; format: ADME, organism-based; design: dose 0.2 mg/kg, route intravenous; details: in vivo, read-out: Vdss; summary of the method: as §1
[6] = cells; format: cell-based; details: Homo sapiens, 7dF3
[7] = Apparent permeability in human Caco2 cells after 2 hrs by LC-MS/MS analysis; format: ADME, cell-based, Caco-2; details: caco-2, 2 h
[8] = Half life in NMRI mouse at 0.2 mg/kg, iv; format: ADME, organism-based; design: dose 0.2 mg/kg, route intravenous; details: in vivo; summary of the method: as §1
[9] = AUC in NMRI mouse at 0.5 mg/kg, po; format: ADME, organism-based; design: dose 0.5 mg/kg, route oral; details: plasma; summary of the method: as §1
[10] = Drug metabolism in mouse liver microsome at 10 uM after 30 mins by LC-MS analysis; format: ADME; details: liver microsomes, read-out: Drug metabolism
[11] = Kinetic solubility of the compound in phosphate buffer at pH 7.4; format: physicochemical
[12] = Drug metabolism in human liver microsome at 10 uM after 30 mins by LC-MS analysis; format: ADME; details: liver microsomes, read-out: Drug metabolism
[13] = Oral bioavailability in NMRI mouse at 0.5 mg/kg; format: ADME, organism-based; details: in vivo
[14] = AUC in NMRI mouse at 0.2 mg/kg, iv; format: ADME, organism-based; design: dose 0.2 mg/kg, route intravenous; details: plasma; summary of the method: as §1
[15] = Thermodynamic aqueous solubility of the compound in phosphate buffer at pH 7.4; format: physicochemical
Summary of the method: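 Kinetic and thermodynamic aqueous solubilities were measured in phosphate buffer at pH 7.4.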

[16] = molecular target: T2, Poly [ADP-ribose] polymerase tankyrase-1 (Homo sapiens, UniProt O95271); experiment: Inhibition of GST-tagged TNKS1 (1023 to 1327 aa) (unknown origin) after 90 mins by HTRF assay
T2 sequence (O95271 whole entry): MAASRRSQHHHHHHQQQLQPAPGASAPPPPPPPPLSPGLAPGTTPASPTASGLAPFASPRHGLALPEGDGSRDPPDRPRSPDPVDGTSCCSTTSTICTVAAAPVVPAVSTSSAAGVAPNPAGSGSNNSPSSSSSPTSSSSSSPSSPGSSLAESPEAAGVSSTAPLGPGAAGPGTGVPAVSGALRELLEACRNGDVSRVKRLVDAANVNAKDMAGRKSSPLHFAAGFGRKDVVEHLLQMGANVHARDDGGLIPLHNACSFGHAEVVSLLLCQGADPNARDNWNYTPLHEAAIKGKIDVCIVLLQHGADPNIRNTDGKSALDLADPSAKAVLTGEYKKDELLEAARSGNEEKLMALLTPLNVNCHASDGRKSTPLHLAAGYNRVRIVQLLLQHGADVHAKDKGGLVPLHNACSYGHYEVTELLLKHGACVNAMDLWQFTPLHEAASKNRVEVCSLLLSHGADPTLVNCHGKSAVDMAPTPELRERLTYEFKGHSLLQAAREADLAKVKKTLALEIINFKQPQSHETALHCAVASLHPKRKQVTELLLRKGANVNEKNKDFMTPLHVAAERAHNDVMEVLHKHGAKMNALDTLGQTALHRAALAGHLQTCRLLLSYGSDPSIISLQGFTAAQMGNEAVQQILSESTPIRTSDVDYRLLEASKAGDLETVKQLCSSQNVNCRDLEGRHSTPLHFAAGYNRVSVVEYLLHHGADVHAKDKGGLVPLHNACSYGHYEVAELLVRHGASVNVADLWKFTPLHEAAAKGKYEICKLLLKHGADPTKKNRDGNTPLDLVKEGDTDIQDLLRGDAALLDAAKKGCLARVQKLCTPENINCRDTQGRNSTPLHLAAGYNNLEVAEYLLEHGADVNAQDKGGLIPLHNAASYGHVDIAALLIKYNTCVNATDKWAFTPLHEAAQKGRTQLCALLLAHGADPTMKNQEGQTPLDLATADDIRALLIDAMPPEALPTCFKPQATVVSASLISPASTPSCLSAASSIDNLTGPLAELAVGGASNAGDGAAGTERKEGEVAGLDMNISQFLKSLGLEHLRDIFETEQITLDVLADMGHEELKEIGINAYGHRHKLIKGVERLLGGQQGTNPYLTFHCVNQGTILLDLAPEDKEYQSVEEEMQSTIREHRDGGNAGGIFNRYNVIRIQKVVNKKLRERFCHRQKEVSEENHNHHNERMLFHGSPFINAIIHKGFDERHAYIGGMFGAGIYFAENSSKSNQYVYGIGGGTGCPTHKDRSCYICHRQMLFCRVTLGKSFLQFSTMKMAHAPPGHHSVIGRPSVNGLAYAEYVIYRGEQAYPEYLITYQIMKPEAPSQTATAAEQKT

[17] = molecular target: Cytochrome P450 2C9 (Homo sapiens, UniProt P11712); experiment: Inhibition of CYP2C9 (unknown origin); format: ADME
Chain of Cytochrome P450 2C9 (P11712 whole entry): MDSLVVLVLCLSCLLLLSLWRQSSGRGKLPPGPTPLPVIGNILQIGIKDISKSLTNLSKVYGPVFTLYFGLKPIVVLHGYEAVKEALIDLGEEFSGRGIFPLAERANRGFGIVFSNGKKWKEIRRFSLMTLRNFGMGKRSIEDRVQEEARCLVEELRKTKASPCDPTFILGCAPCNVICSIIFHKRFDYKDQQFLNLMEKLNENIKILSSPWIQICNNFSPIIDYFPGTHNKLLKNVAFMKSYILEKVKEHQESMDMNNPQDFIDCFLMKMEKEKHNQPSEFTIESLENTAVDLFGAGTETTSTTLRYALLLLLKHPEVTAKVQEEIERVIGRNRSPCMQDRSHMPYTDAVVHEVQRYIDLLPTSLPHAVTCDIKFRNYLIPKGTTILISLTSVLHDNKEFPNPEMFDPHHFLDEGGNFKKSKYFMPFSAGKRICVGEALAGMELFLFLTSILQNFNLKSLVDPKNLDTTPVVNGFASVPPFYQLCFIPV

[18] = Tmax in NMRI mouse at 0.5 mg/kg, po; format: ADME, organism-based; design: dose 0.5 mg/kg, route oral; details: in vivo; summary of the method: as §1

**Q.** What does the source list for `O=C1NCCC12CCN(c1c(Cl)cncc1-c1ccc(N3CCOCC3)cc1)CC2`?
**A.** Tmax [1]: 6 min; clearance [2]: 65 mL/min/kg; IC50 [3]: 16 µM; IC50 [4]: 2100 nM; Vd [5]: 1.44 L/kg; IC50 [6]: 30 nM; Papp [7]: 37 ×10⁻⁶ cm/s; half-life [8]: 18.6 min; AUC [9]: 7.4 ng·h/mL; metabolised at 0.5 h, 10 µM [10]: 29%; Kinetic_solubility [11]: 164 µM; metabolised at 0.5 h, 10 µM [12]: 20%; bioavailability [13]: 6%; AUC [14]: 50.8 ng·h/mL; Therm_solubility [15]: 0.017 mg/mL; IC50 [16]: 19 µM; IC50 [17]: 2900 nM; Tmax [18]: 15 min
